# A selection: hits, their analogues and other compounds. The true share with any hit is near 2.2%.
# Diaphorase act: activates diaphorase or chemically reduces, flagging diaphorase assay artifacts | Diaphorase/resazurin coupled assay, resorufin fluorescence, 16 min; active compounds read high; 1 = vehicle wells, 0 = NADH-free wells | activation factor at 20 µM | 190,000 compounds, 0.005% hits | AID 1229;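 active means diaphorase activity raised at least twofold by the compound at 20 µM; inactive means activation factor below 2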
#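 Material: purified diaphorase enzyme from Clostridium kluyveri; Also added: 0.114 mM NADH and 0.1 mM resazurin, final amounts; Doses: single compound dose of 20 µM, 1% DMSO final; Times: 16 min enzyme reaction, ambient temperature; Detection: resorufin fluorescence, excitation 544 nm, emission 590 nm; Measure: increased resorufin signal from activators or reducing compounds.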
# ROMK mod: human ROMK K+ channel modulation, primary screen; P48048; Tet-inducible ROMK, thallium flux fluorescence; actives lie on both sides; B-score at 10 µM; 130,000 compounds, 2% hits; AID 1918;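 active means signal ratio slope over the read window, or its plate-corrected B-score, at least 3 SD from the plate mean, either direction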;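 further: B-score of the F/F0 ratio slope over 7 to 12 s after thallium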
# Target sequence (P48048 whole entry, looked up): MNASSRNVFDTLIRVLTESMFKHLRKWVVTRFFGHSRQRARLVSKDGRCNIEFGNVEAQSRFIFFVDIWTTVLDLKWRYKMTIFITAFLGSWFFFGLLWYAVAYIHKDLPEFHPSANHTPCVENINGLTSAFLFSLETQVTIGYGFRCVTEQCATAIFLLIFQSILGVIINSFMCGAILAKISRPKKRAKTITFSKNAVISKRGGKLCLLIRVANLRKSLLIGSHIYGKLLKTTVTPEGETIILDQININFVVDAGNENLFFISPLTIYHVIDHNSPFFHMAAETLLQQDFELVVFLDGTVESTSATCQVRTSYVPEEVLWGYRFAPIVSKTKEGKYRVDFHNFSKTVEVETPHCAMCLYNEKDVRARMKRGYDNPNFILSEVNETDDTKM
# PMI act hi M6P: activators of human phosphomannose isomerase at near-saturating mannose 6-phosphate. coupled PMI enzyme assay, resazurin fluorescence, 20 min; active compounds read high; 1 = untreated enzyme, 0 = substrate-free blank. activation factor at 20 µM. 190,000 compounds, 0.34% hits;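 active means activation factor of 2 or more at 20 µM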
#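 Test system: human PMI in coupled enzyme assay; Input: PMI at 15 ng/mL final; Medium: HEPES buffer, pH 7.4; Schedule: 20 min incubation at room temperature; Technique: resorufin fluorescence at Ex 544/Em 590 nm; Compound: 20 µM single dose; Probe or stimulus: Near-saturating mannose-6-phosphate, 1.0 mM.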
# Diaphorase inh: counter-screen for diaphorase-based assays: diaphorase inhibitors and chemical oxidizers. 190,000 compounds, 0.69% hits. diaphorase resazurin-to-resorufin fluorescence, NADH, 16 min; bacterial (C. kluyveri) enzyme, not human. inhibition, % at 20 µM;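 active means primary screen inhibition at 20 µM above a set limit, cut at about 50% in these data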;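 further: plate controls were DMSO with full reaction for no effect and wells lacking NADH for full effect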
#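 Benchmarks: positive control wells lacking NADH, neutral wells with DMSO only. System: bacterial diaphorase enzyme (C. kluyveri). Input: 0.14 U/mL diaphorase, enzyme working solution. Detection: resorufin fluorescence, excitation 544 nm, emission 590 nm. Times: 16-min room-temperature incubation before reading.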
# G6PDH CS: counter-screen for G6PDH assay hits: L. mesenteroides G6PDH inhibition. AID 1020. 200,000 compounds, 0.12% hits. inhibition, % at 5 µM. Purified L. mesenteroides G6PDH, diaphorase/resazurin coupled fluorescence, 45 min; in the data active means inhibition above about 50%
# PMI act: increases human mannose-6-phosphate isomerase activity; P34949; purified human PMI, coupled resazurin fluorescence, 20 min; active compounds read high; 1 = vehicle control, 0 substrate-free wells; activation factor at 20 µM; 190,000 compounds, 0.005% hits;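 active means activation factor of 2 or more at 20 µM, relative to plate controls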
# ROMK hit retest: human ROMK channel modulation, retest confirmation | shares compounds with ROMK mod | ROMK thallium flux, fluorescence ratio; active compounds read low | normalized thallium flux (F/F0 slope) at 10 µM | 3,000 compounds, 54% hits | AID 1917;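 active means Flux at 10 µM at least 3 SD below or above vehicle control mean in one or both replicates; inconclusive means no clear call, values can overlap the other calls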
# Active calls of the source: *; ? = inconclusive; nt = no result shown.
SMILES,Diaphorase act,ROMK mod,PMI act hi M6P,Diaphorase inh,G6PDH CS,PMI act,ROMK hit retest
O=C(NCC1CCCO1)C(c1cccs1)N(Cc1cccs1)C(=O)c1ccc(-c2ccccc2)[nH]1 (centres undefined),1,-2.2,0.8,0,-22,0.8,nt
CC1(C)CC(=O)C2=C(C1)OC1OC(=O)CC21C (centres undefined),1,1.4*,1,2,5,1,0.091
COc1ccc(C2C(C#N)=C(N)OC(C(C)(C)C)=C2C#N)cc1OC (centres undefined),0.8,-2.3*,0.7,25,6,0.9,0.068*
C=CCn1c(=N)n(CC(O)COc2ccccc2OC)c2ccccc21 (centres undefined),0.9,nt,0.9,10,5,1,nt
CC(=O)c1cc2c(cc1NC(=O)c1cc3nc(C(C)C)cc(C(F)(F)F)n3n1)OCO2,0.7,nt,0.8,30,4,0.9,0.075
O=C(N/N=C/c1cn(-c2ccccc2)nc1-c1cc2ccccc2o1)c1cccnc1,0.9,nt,0.9,7,12,0.9,0.075
NC(=O)c1ccc(NC(=O)COC(=O)C2(c3ccccc3F)CCCC2)cc1,0.8,-13*,0.9,16,-4,0.9,0.079
O=C(CCCC(=O)N1CCN(c2ccc([N+](=O)[O-])cc2)CC1)c1ccccc1,0.8,-3.2*,0.9,25,2,0.9,0.058*
Nc1ccc2c(c1)Oc1ccccc1C=C2,1,-3.2*,0.9,4,1,1,0.07
COc1ccc(C(=O)Nc2nnc(-c3ccccc3)o2)cc1OC,0.9,0.33,1,7,13,1,nt
Cc1cc(C)c(C#N)c(Oc2ccc(F)cc2)n1,0.9,nt,1,12,5,1,0.083
Cc1cnn2c(C3CC3)ccnc12,1,-0.13,1,-4,3,1,nt
COc1ccccc1-c1nnc(SCC(=O)NC2CCS(=O)(=O)C2)n1N (centres undefined),1,0.039,1.1,-3,6,1.1,nt
N#C/C(=C\c1cccnc1)C(=O)Nc1cccc2ccccc12,0.9,-2.4*,0.9,13,4,0.9,0.046*
CC(C)Cn1c(N)c(C(=O)COC(=O)c2ccc(F)cc2)c(=O)n(C)c1=O,0.8,0.28,0.9,15,0,1,nt
CCOc1cc(NC(=S)NCCCN2CCOCC2)c(OCC)cc1NC(=O)c1cccs1,0.7,1.1,0.4,25,19,0.7,nt
NS(=O)(=O)c1ccc(CCNC(=O)COC(=O)CCSc2ccc(Cl)cc2)cc1,0.9,0.62,1,5,9,1,nt
Cc1cc[n+](-c2[nH]c(=O)sc2/C=N/N=C(\[O-])c2ccccc2)cc1C,1.1,-6.6*,1,-7,11,1,0.047*
Cc1cccc(N2C(N)=C(C#N)C(C#N)(C#N)C2c2ccccc2)c1 (centres undefined),0.8,nt,0.8,16,19,0.8,0.056*
Cc1ccc(CN2CCN(C3CSCCSC3)CC2CCO)cc1 (centres undefined),0.6,-0.81,0.9,36,14,0.9,nt
Cc1ccc(/C([O-])=C(/C(=S)NCc2ccc3c(c2)OCO3)[n+]2ccc(N(C)C)cc2)c(C)c1,0.9,0.43,0.9,12,4,1,nt
COC(=O)Cn1cc(C#N)c2ccccc21,1,0.78,1,4,-5,1,nt
COc1cc(C2c3c([nH]c(=O)[nH]c3=O)Nc3ccc4ccccc4c32)ccc1O (centres undefined),0.8,0.037,0.8,16,-2,1,nt
CC(C)(C)C(=O)Cn1c(=N)n(Cc2ccccc2Cl)c2ccccc21,1,-2.3,1.1,2,0,1,nt
Cc1nnnn1/C(=C\c1ccccc1)C(=O)OCC(=O)NC(C)(C)C,0.9,-8.2*,1.1,5,4,1,0.043*
CC1=Nc2ccccc2N=C(NC(=O)CN2CCN(c3ccccc3)CC2)C1c1ccccc1 (centres undefined),0.7,3.2*,0.9,29,4,0.9,0.084
COC(=O)c1ccn(Cc2ccccc2Cl)n1,0.9,-0.16,0.9,8,12,0.9,nt
CC1=NN(c2ccc(Cl)c(C(=O)O)c2)C(=O)C1,0.9,nt,1,10,0,1,nt
